HSF1 inh: HSF1 inhibition; NIH3T3-HGL HSE-luciferase, MG132-induced, luminescence 8 h; active compounds read low; activity change, negative = inhibition, % at 7.5 µM (by protocol); actives 0.77% (n = 300,000); AID 2098;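 active = more than half of replicate wells show activity change below -50%, luminescence cut by over half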;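 note: luciferase reports HSF-1 transcriptional activity via heat shock element; 0% = median of DMSO wells and -100% = zero luminescence signal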
HSF-1 act: increases HSF-1 driven luciferase reporter signal; activation, % at 9 µM; actives 1.7% (n = 300,000); NIH3T3-HGL HSF-1 luciferase reporter, MG132, 8 h; 100% = twice DMSO control signal;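 active = mean replicate activation of at least 50% with a set share of replicates each reaching 50%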;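 note: 0% = median of the neutral control wells and 100% = twice that signal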
CHT block: human CHT choline transport inhibition. Q9GZV3. CHT-expressing cells, membrane potential dye, choline response; active compounds read low. B-score at 10 µM. actives 0.86% (n = 310,000). AID 488975;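 active = B-score over 3 SD under the library average, and starting fluorescence ratio not unusually high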;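 note: choline stimulus applied at its EC90 after an EC20 pre-addition; B-score computed on integrated fluorescence ratio after choline addition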
PHOSPHO1 inh: blocks human PHOSPHO1 phosphatase activity; Q8TCT1; inhibition, % at 13.3 µM; actives 1.1% (n = 290,000); AID 1565; recombinant PHOSPHO1, absorbance phosphatase assay; in the data active = inhibition above about 60%
Target sequence (Q8TCT1 whole entry, looked up): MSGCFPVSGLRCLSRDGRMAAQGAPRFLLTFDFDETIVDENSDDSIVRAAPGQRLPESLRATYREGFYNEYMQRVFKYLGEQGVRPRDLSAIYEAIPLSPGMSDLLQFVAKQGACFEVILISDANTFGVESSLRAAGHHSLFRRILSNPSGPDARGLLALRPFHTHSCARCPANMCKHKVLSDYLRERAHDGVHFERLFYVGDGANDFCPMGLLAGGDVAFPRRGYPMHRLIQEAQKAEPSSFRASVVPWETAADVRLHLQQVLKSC
CHT PAM: allosteric activators of human choline transporter CHT | Q9GZV3 | CHT-expressing cells, membrane potential dye, choline EC20; active compounds read high; LV-AA mutant CHT in HEK293 cells | B-score at 10 µM | actives 0.49% (n = 310,000) | AID 488977;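 active = initial fluorescence not abnormally high and integrated response B-score, plate-corrected, over 3 SD above library mean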
Hep lipid drop: hepatic lipid droplet formation modulation | AML12 mouse hepatocytes, oleate lipid droplets, BODIPY imaging | inhibition, % at 6.5 µM | actives 0.4% (n = 240,000);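 active = lipid droplet intensity inhibited by at least 50%, with more than 500 cells counted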
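Assay system: AML12 hepatocytes (mouse); Probe or stimulus: oleic acid at 100 µM to induce lipid droplet formation; Dosing: compound at 6.5 µM only; Schedule: compound with oleate, overnight; Detection: fluorescence imaging, 20x objective, two fields per well; Measure: % inhibition of lipid droplet signal.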
An asterisk follows results filed as active; i = inactive; nt = no result shown. Shown are actives, neighbours in structure and some others; about 4.9% of the full set was active somewhere.

SMILES | HSF1 inh | HSF-1 act | CHT block | PHOSPHO1 inh | CHT PAM | Hep lipid drop
COc1ccc(-n2nc(C(=O)NCC(=O)N3CCN(c4ccccn4)CC3)c3ccccc3c2=O)cc1OC | 4 | -1 | i | 28 | i | 0
COc1cc(/C=N/N2CCN(C3c4ccccc4-c4ccccc43)CC2)cc(OC)c1OC | 48 | 103* | i | -6 | i | -99
CCOC(=O)C1CCN(C(=O)c2cc3c(ccc4ccccc43)o2)CC1 | 52 | 77* | i | -25 | i | -9
O=Cc1ccc(-c2nc3ccccc3s2)o1 | 36 | 63* | i | 37 | i | 15
CCn1c2ccccc2c2cc(NC(=O)CSc3nnc(-c4cccc(OC)c4)n3N)ccc21 | 20 | 58* | i | 28 | i | -29
CCCS(=O)(=O)N1CCc2cc(OC)c(OC)cc2C1 | -55* | -68 | i | -7 | i | nt
OC1(C#CCN2CCOCC2)CCCCC1 | -5 | -13 | i | -8 | i | 2
COc1cc(C2NC(=O)NC(C)=C2C(=O)OCC2CCCCC2)cc(Cl)c1O (stereo not given) | 8 | 35 | i | -19 | i | -3
C/C(N)=C(/C#N)C(=O)CSc1nnc(NC(C)C)s1 | 4 | 3 | i | 23 | i | nt
COCC(C)NC(=O)c1noc2c1CCc1cc(OC)ccc1-2 (stereo not given) | 49 | 71* | i | 22 | i | 13
COc1cccc(-c2ccc(-c3noc(-c4ccccc4F)n3)c(OC)n2)c1 | -1 | 6 | i | 0 | i | -2
CCOC(=O)/C(=N/Nc1ccc(Cl)cc1)Sc1nnnn1-c1ccc(C)cc1 | 55 | 74* | i | 7 | i | 11
COc1ccccc1-n1ccnc(SCC(=O)NC2CCCC2)c1=O | -1 | -2 | i | nt | i | nt
Cc1nc(NCCc2ccccc2)c2oc3ccccc3c2n1 | -1 | -4 | i | 6 | 6.3* | -40
COC(=O)COc1c(Cl)cc(C(c2c(C)[nH][nH]c2=O)c2c(C)[nH][nH]c2=O)cc1OC | 21 | 18 | i | 38 | i | -4
S=C(Nc1cccc2ccccc12)NC1CCCCC1 | 31 | 44 | i | -70 | i | -38
COc1ccc(-c2[nH]c3ccccc3c2SCCN)cc1 | 12 | -3 | i | 6 | i | 3
CC(=O)N(C)c1ccc(NC(=O)/C=C/c2ccccc2Cl)cc1 | 8 | 23 | i | 95* | i | nt
COc1ccc(NC(=O)CN(C)C(=O)CCc2c[nH]c3ccccc23)cc1 | 4 | -5 | i | 28 | i | -11
Cn1c(=O)n(C)c2cc(NC(=O)COc3ccc(Cl)cc3)ccc21 | -3 | 6 | i | 2 | i | 28
CN(C(=O)N1CCN(S(=O)(=O)c2ccccc2)CC1)c1ccccc1 | -5 | -2 | i | -1 | i | 3
COc1ccc(C2CC(=O)N3CN(c4ccc(C)c(Cl)c4)CSC3=C2C#N)cc1 (stereo not given) | -6 | -16 | i | 83* | i | nt
CC(C)c1[nH]nc2c1C(c1ccco1)C(C#N)=C(N)O2 (stereo not given) | 17 | 55* | i | 37 | i | 1
Cc1ccc(S(=O)(=O)c2c(C)cc(C)nc2N2CCOCC2)cc1 | -5 | 5 | i | 28 | i | -16
COc1ccc(-n2nnc3c(SCC(=O)N4CCCc5ccccc54)ncnc32)cc1 | 30 | 57* | i | nt | i | nt
SMILES | HSF1 inh | HSF-1 act | CHT block | PHOSPHO1 inh | CHT PAM | Hep lipid drop
CC(Oc1ccccc1)C(=O)Nc1cccc([N+](=O)[O-])c1 (stereo not given) | 9 | 37 | i | 60* | i | -7
Cc1cccc(CSc2cn(CC(=O)N3CCOCC3)c3ccccc23)c1 | 46 | 76* | i | 4 | i | -13
S=c1[nH]nc(-c2ccccc2)n1/N=C/c1ccc(-c2ccccc2Cl)o1 | 86 | 151* | i | -10 | i | 6
COc1ccc(OC)c(C(=O)CSc2nnc(Cc3cccs3)n2CCc2ccccc2)c1 | 12 | 27 | i | -90 | i | nt
Cc1ccc(S(=O)(=O)Nc2nc3ccccc3nc2NCC2CCCO2)cc1C (stereo not given) | -4 | 18 | i | 33 | i | -4
COc1cc(C(=S)N2CCCC2)cc(OC)c1O | 3 | -3 | i | 76* | i | 0
O=[N+]([O-])c1ccc(CSc2nc3ccccc3[nH]2)cc1 | 67 | 121* | i | 4 | i | 7
CCOP(=O)(OCC)c1nc(-c2cccc3ccccc23)oc1N1CCOCC1 | 22 | 74* | i | -18 | i | 22
COc1ccccc1-c1cc(C(F)(F)F)nc(S(=O)(=O)CCCC(=O)NC(C)C)n1 | 105 | 172* | i | 42 | i | nt
Cc1ccc(NC(=O)CN(C)S(=O)(=O)c2cccs2)cc1C | -5 | 13 | i | 10 | i | -3
O=c1cc(COc2ccc(Cl)c(Cl)c2)nc2sccn12 | 35 | 57* | i | 41 | i | -4
Cc1onc(-c2c(F)cccc2Cl)c1C(=O)Nc1nnc(C(F)(F)F)s1 | -4 | -22 | -8.7* | 57 | i | -6
O=C(COc1ccc(Cl)cc1)N1CCCC1 | -71* | -73 | i | -11 | i | -4
COCCCNC(=O)/C(C#N)=C/c1ccc(F)cc1 | 18 | 68* | i | 28 | i | 1
CN(c1ccccc1)c1ccc(/C=C(\CCC(=O)O)c2nc3ccccc3s2)cc1[N+](=O)[O-] | 16 | 57* | i | -6 | i | -1
Cc1cc(C)nc(N/N=C/C2=C(N3CCOCC3)C(=C\c3ccc(Cl)cc3)/CC2)n1 | 13 | 48 | i | -13 | i | 19
O=C(Nc1nnc(SCC(=O)N2CCOCC2)s1)c1ccccc1Cl | -6 | 3 | i | 66* | i | 31
CCOc1ccc(OCc2ccc(C(=O)N3CCCCC3)o2)cc1 | 3 | -3 | i | 53 | i | 23
CC1CCN(c2ccc(-c3cccs3)nn2)CC1 | -67* | -72 | i | -7 | i | -7
CC(=O)Oc1ccc(-c2csc(Nc3cccc(C)n3)n2)cc1 | 45 | 65* | i | 22 | i | -1
O=C1c2ccccc2C(=O)N1CC1c2ccccc2CCN1C(=O)N1CCOCC1 (stereo not given) | 3 | 0 | i | -37 | i | 2
COc1cc(-c2nc3ccccc3s2)ccc1O | 21 | 27 | i | 3 | i | -3
Cc1cccc(-c2nnc(SCC(=O)NCc3ccc4c(c3)OCO4)n2C)c1 | 4 | 30 | i | 72* | i | nt
CCn1c(-c2nn(C)cc2Cl)n[nH]c1=S | -6 | 24 | i | -5 | i | 20
O=C(Nc1cccc(N=Cc2cc(Cl)cc(Br)c2O)c1)c1ccco1 | nt | nt | -7.1* | -9 | i | 9
CC(=O)N1CCN(Cc2nc3cc(NC(=O)COc4cccc(C)c4)ccc3n2C)CC1 | -1 | -21 | i | 10 | i | 8
CCN(CC)CCNCc1cc(Cl)ccc1OCc1ccccc1F | -61* | -71 | i | 45 | i | -12
